Calls of active or inactive are those of the source.
Key:
Mus musculus [1] = experiment: Toxicity in BALB/c mouse assessed as mortality at 5 mg/kg, ip; format: organism-based; parameters: dose 5 mg/kg, route intraperitoneal; settings: in vivo
[2] = target: Superoxide dismutase [Cu-Zn] (Homo sapiens, UniProt P00441); experiment: Inhibition of human Cu-Zn superoxide dismutase assessed as inhibition of NADPH reduction
How it was run: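 Human erythrocyte CuZn-SOD, purchased, assayed by NAD(P)H oxidation; 1 U gives 50% inhibition of the rate. Compounds at 1, 10, 25, 50, 100 μM. IC50 by linear regression; five determinations; Newman-Keuls test.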

Trypanosoma cruzi [3] = experiment: Effect on metabolic excretion in epimastigotes of Trypanosoma cruzi assessed as L-alanine excretion level at IC25 concentration after 72 hrs by nuclear magnetic resonance spectroscopy analysis; format: ADME, organism-based
How it was run: (§1)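 Epimastigote cultures started at 5 × 10^5 cells/mL and given drug at IC25, 72 h at 28 °C. Excreted metabolites assessed by 1H NMR of spent medium, compared with cell-free medium.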

Trypanosoma cruzi [4] = experiment: Effect on metabolic excretion in epimastigotes of Trypanosoma cruzi assessed as acetate excretion level at IC25 concentration after 72 hrs by nuclear magnetic resonance spectroscopy analysis; format: ADME, organism-based; how it was run: as §1
Trypanosoma cruzi [5] = experiment: Effect on metabolic excretion in epimastigotes of Trypanosoma cruzi assessed as succinate excretion level at IC25 concentration after 72 hrs by nuclear magnetic resonance spectroscopy analysis; format: ADME, organism-based; how it was run: as §1
Trypanosoma cruzi [6] = experiment: Antitrypanosomal activity against epimastigote of Trypanosoma cruzi Maracay after 72 hrs; format: functional, organism-based
How it was run: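 Maracay strain epimastigotes in exponential phase, obtained in NNN medium with MEM and 20% inactivated FBS and then kept in monophasic MTL culture. Seeded at 2 × 10^6 parasites/mL with 1, 10, 25, 50 or 100 μM compound (0.01% DMSO). Parasites counted by Neubauer hemocytometer at 72 h; IC50 derived.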

Vero = experiment: Cytotoxicity against african green monkey Vero cells after 72 hrs by trypan blue assay; format: cell-based; settings: Chlorocebus sabaeus
How it was run: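 Vero cells in MEM with 10% inactivated FCS, pH 7.2, 37 °C, 5% CO2. Seeded at 1 × 10^5 cells/mL and grown 2 days, then exposed 72 h to 1, 10, 25, 50 or 100 μM. Viability scored by trypan blue (0.1%) relative to control; IC50 obtained by linear regression.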

[7] = Selectivity index, ratio of IC50 for african green monkey Vero cells to IC50 for epimastigote of Trypanosoma cruzi Maracay; format: toxicity, cell-based; settings: read-out: Selectivity Index
Trypanosoma cruzi [8] = experiment: Antitrypanosomal activity against Trypanosoma cruzi infected in african green monkey Vero cells assessed as reduction of parasite infection rate at IC25 after 10 days; format: functional; parameters: scale not given: the % may be the effect or the level left
How it was run: (§2)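 Vero cells seeded at 1 × 10^5 cells/well on coverslips and grown 2 days in MEM at 37 °C, 5% CO2. Infected with metacyclic forms at 10:1, obtained by culture in modified Grace's medium at 28 °C for 12 days. Drug present 6 h, then removed by washing; cultures grown 10 days with medium renewed every 48 h. Methanol-fixed, Giemsa-stained; >100 host cells counted; means of four determinations.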

Trypanosoma cruzi [9] = experiment: Antitrypanosomal activity against Trypanosoma cruzi infected in african green monkey Vero cells assessed as reduction of amastigote number per infected cell at IC25 after 10 days relative to control; format: functional; parameters: scale not given: the % may be the effect or the level left; how it was run: as §2
Trypanosoma cruzi [10] = experiment: Antitrypanosomal activity against Trypanosoma cruzi infected in african green monkey Vero cells assessed as reduction of trypomastigote number per infected cell at IC25 after 10 days relative to control; format: functional; parameters: scale not given: the % may be the effect or the level left
Trypanosoma cruzi [11] = experiment: Antitrypanosomal activity against trypomastigote of Trypanosoma cruzi infected in BALB/c mouse assessed as increase of host survival at 1 mg/kg, ip for 5 days administered 7 days after infection; format: functional
How it was run: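 Female BALB/c mice (6-8 weeks, 25-30 g) in groups of five were infected intraperitoneally with T. cruzi metacyclic forms, with circulating parasites confirmed on day 5 by microhematocrit. They were dosed intraperitoneally at 1 mg/kg/day for five consecutive days (days 7-12 post-infection) and compared with infected untreated and uninfected controls. Deaths were recorded every two days.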

Trypanosoma cruzi [12] = experiment: Antitrypanosomal activity against trypomastigote of Trypanosoma cruzi infected in BALB/c mouse assessed as reduction of parasitemia at 1 mg/kg, ip for 5 days measured after 40 days postinfection; format: functional, organism-based; parameters: dose 1 mg/kg
How it was run: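 Female BALB/c mice (6–8 weeks, 25–30 g), groups of five, infected ip with 3 × 10^3 metacyclic forms. Dosed 1 mg/kg/day ip for days 7–12 post-infection. Tail blood (5 μL) diluted 1:15 in citrate/lysis buffer pH 7.2; parasites counted in Neubauer chamber; deaths recorded every two days.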

Trypanosoma cruzi [13] = experiment: Antitrypanosomal activity against trypomastigote of Trypanosoma cruzi infected in BALB/c mouse assessed as reduction of anti-Trypanosoma cruzi antibody level at 1 mg/kg, ip qd for 5 days measured after 120 days postinfection by ELISA; format: functional; settings: route intraperitoneal
How it was run: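 Female BALB/c mice (6–8 weeks, 25–30 g; groups of four for serology) infected ip with 3 × 10^3 metacyclic forms. Dosed 1 mg/kg/day ip for five consecutive days, days 7–12 post-infection. Sera diluted 1:100 tested by ELISA against soluble T. cruzi epimastigote Fe-SOD antigen at days 40 and 120. Read at 490 nm; cutoff is negative-control mean + 3 SD.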

[14] = Inhibition of Trypanosoma cruzi iron superoxide dismutase assessed as inhibition of NADPH reduction
How it was run: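 Maracay epimastigotes sonicated in sucrose/Tris/EDTA buffer, pH 7.8. Clarified supernatant taken through 35–85% ammonium sulfate cut, then desalted into 20 mM phosphate pH 7.8 with 1 mM EDTA. Activity measured by NAD(P)H oxidation; 1 U gives 50% inhibition of the rate. Compounds at 1, 10, 25, 50, 100 μM. IC50 by linear regression; five determinations; Newman-Keuls test.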

Trypanosoma cruzi [15] = experiment: Effect on metabolic excretion in epimastigotes of Trypanosoma cruzi assessed as lactate excretion level at IC25 concentration after 72 hrs by nuclear magnetic resonance spectroscopy analysis; format: ADME, organism-based; how it was run: as §1
Trypanosoma cruzi [16] = experiment: Antitrypanosomal activity against epimastigotes of Trypanosoma cruzi assessed as change in ultrastructural morphological changes at IC25 concentration after 72 hrs by transmission electron microscopy; format: functional, organism-based
How it was run: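 Epimastigotes at 5 × 10^6 cells/mL cultured with drug at IC25 for 72 h. Pelleted at 400g, washed in PBS, then fixed in 2% formaldehyde-glutaraldehyde in 0.05 M cacodylate pH 7.4 for 2 h at 4 °C before transmission electron microscopy.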

Mus musculus [17] = experiment: Toxicity in Trypanosoma cruzi infected BALB/c mouse assessed as lymphocytic infiltration in portal tracts at 5 mg/kg, ip administered 90 days after postinfection by conventional light microscopic analysis; format: organism-based; parameters: dose 5 mg/kg, route intraperitoneal; settings: in vivo, 2160 h
How it was run: (§3)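 Livers of infected mice dosed at 5 mg/kg, examined at 90 days post-infection. Paraffin sections 4–5 μm, stained with Giemsa, H&E and Masson's trichrome. Slides coded for blinded light microscopy, ≥30 fields per slide. Alterations scored 0–5.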

Mus musculus [18] = experiment: Toxicity in Trypanosoma cruzi infected BALB/c mouse assessed as small interstitial hemorrhage at 5 mg/kg, ip administered 90 days after postinfection by conventional light microscopic analysis; format: organism-based; parameters: dose 5 mg/kg, route intraperitoneal; settings: in vivo, 2160 h; how it was run: as §3
Trypanosoma cruzi [19] = experiment: Effect on metabolic excretion in epimastigotes of Trypanosoma cruzi assessed as malate excretion level at IC25 concentration after 72 hrs by nuclear magnetic resonance spectroscopy analysis; format: ADME, organism-based
Mus musculus [20] = experiment: Toxicity in Trypanosoma cruzi infected BALB/c mouse assessed as lymphocytic infiltration at 5 mg/kg, ip administered 90 days after postinfection by conventional light microscopic analysis; format: organism-based; parameters: dose 5 mg/kg, route intraperitoneal; settings: in vivo, 2160 h; how it was run: as §3
Mus musculus [21] = experiment: Toxicity in Trypanosoma cruzi infected BALB/c mouse assessed as hepatic destruction at 5 mg/kg, ip administered 90 days after postinfection by conventional light microscopic analysis; format: organism-based; parameters: dose 5 mg/kg, route intraperitoneal; settings: in vivo, 2160 h; how it was run: as §3

Sequence of Superoxide dismutase [Cu-Zn] (P00441 whole entry): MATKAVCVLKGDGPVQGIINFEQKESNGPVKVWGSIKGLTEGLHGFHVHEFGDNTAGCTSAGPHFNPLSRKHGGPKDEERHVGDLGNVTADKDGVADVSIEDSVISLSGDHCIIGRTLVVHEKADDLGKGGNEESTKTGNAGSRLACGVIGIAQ

| SMILES | Activity (Mus musculus [1]) | IC50 [2] | Activity (Trypanosoma cruzi [3]) | Activity (Trypanosoma cruzi [4]) | Activity (Trypanosoma cruzi [5]) | Activity (Trypanosoma cruzi [8]) | Activity (Trypanosoma cruzi [9]) | Activity (Trypanosoma cruzi [10]) | Activity (Trypanosoma cruzi [11]) | Activity (Trypanosoma cruzi [12]) | deltaA (Trypanosoma cruzi [13]) | IC50 [14] | Activity (Trypanosoma cruzi [16]) | further results |
| --- | --- | --- | --- | --- | --- | --- | --- | --- | --- | --- | --- | --- | --- | --- |
| c1ccc2cc3c(NCCc4cnc[nH]4)nnc(NCCc4cnc[nH]4)c3cc2c1 | Non-toxic | 366 µM | 35% | -30% | -39% | – | – | – | – | – | – | – | – | – |
| Clc1nnc(Nc2cc[nH]n2)c2cc3ccccc3cc12 | Non-toxic | 103 µM | – | -36% | 27% | 68% | 56% | 63% | Active | Active | -0.228 absorbance units | 17.2 µM | Active | IC50 (Trypanosoma cruzi [6]): 17.5 µM; IC50 (Vero): 133 µM; selectivity ratio [7]: 7.58; Activity (Trypanosoma cruzi [15]): -61%; Activity (Mus musculus [17]): Toxic; Activity (Mus musculus [18]): Toxic |
| O=C(Cn1ccnc1[N+](=O)[O-])NCc1ccccc1 [BENZNIDAZOLE] | – | – | – | – | – | 39% | 15% | 43% | – | – | 0.11 absorbance units | – | – | Activity (Trypanosoma cruzi [11]; route intraperitoneal): 80% |
| c1ccc2cc3c(NCCCn4ccnc4)nnc(NCCCn4ccnc4)c3cc2c1 | Non-toxic | 67.9 µM | 43% | -22% | -27% | – | – | – | Active | Active | 0.266 absorbance units | 28.3 µM | – | – |
| Clc1nnc(NCCCn2ccnc2)c2cc3ccccc3cc12 | Non-toxic | 129 µM | 61% | -26% | -49% | – | – | – | Active | Active | -0.151 absorbance units | 1.3 µM | Active | – |
| c1ccc2cc3c(NCCc4c[nH]cn4)nnc(NCCc4c[nH]cn4)c3cc2c1 | – | – | – | – | – | – | – | – | Active | Active | 0.044 absorbance units | 29.6 µM | Active | – |
| c1ccc2cc3c(Nc4ccn[nH]4)nnc(Nc4ccn[nH]4)c3cc2c1 [1,4-BIS(3'-PYRAZOLYLAMINO)BENZO[G]PHTHALAZINE] | Non-toxic | 96.6 µM | – | – | -24% | – | – | – | – | – | – | – | – | selectivity ratio [7]: 2.99; Activity (Trypanosoma cruzi [15]): -55%; Activity (Trypanosoma cruzi [19]): 100% |
| Clc1nnc(NCCc2c[nH]cn2)c2cc3ccccc3cc12 | Non-toxic | 787 µM | 22% | -18% | -37% | – | – | – | Active | Active | -0.076 absorbance units | 9.4 µM | Active | Activity (Mus musculus [20]): Toxic; Activity (Mus musculus [21]): Toxic |
| c1ccc2cc3c(Nc4cc[nH]n4)nnc(Nc4cc[nH]n4)c3cc2c1 [1,4-BIS(3'-PYRAZOLYLAMINO)BENZO[G]PHTHALAZINE] | – | – | – | – | – | 63% | 40% | 53% | Active | Active | 0.138 absorbance units | 22.9 µM | Active | IC50 (Trypanosoma cruzi [6]): 32.8 µM; IC50 (Vero): 98.3 µM |

Source: ChEMBL document CHEMBL1671779, “In vivo trypanosomicidal activity of imidazole- or pyrazole-based benzo[g]phthalazine derivatives against acute and chronic phases of Chagas disease” (J Med Chem, 2011)
